Laboratory results: ChEMBL document CHEMBL1240422, “Design, synthesis and biological evaluation of 3,5-diaryl-isoxazoline/isoxazole-pyrrolobenzodiazepine conjugates as potential anticancer agents” (2010)
The source made the active and inactive calls. The rule behind the calls is not given here.

Key:
[1] = system: A498; assay: Anticancer activity against human A498 cells after 48 hrs by SRB assay; format: functional; conditions: A498, 48 h
[2] = system: A549; assay: Anticancer activity against human A549 cells after 48 hrs by SRB assay; format: functional; conditions: A549, 48 h
Summary of the method: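 Grown in RPMI 1640 with 10% FBS and 2 mM L-glutamine at 37 °C, 5% CO2. Seeded at densities set by doubling time, then preincubated 24 h. Continuous 48 h drug exposure at four concentrations (0.1, 1, 10, 100), triplicate wells. Fixed with cold TCA (final 10%) at 4 °C, 60 min. Stained with 0.4% SRB in 1% acetic acid, eluted with 10 mM Tris base, read at 540/690 nm. Percent growth versus control wells.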

[3] = system: OVCAR-3; assay: Anticancer activity against human OVCAR-3 cells after 48 hrs by SRB assay; format: functional; conditions: OVCAR-3, 48 h
[4] = system: SK-MEL-2; assay: Anticancer activity against human SK-MEL-2 cells after 48 hrs by SRB assay; format: functional; conditions: SK-MEL-2, 48 h
[5] = system: NCI-H322M; assay: Anticancer activity against human NCI-H322M cells after 48 hrs by SRB assay; format: functional
[6] = system: T47D; assay: Anticancer activity against human T47D cells after 48 hrs by SRB assay; format: functional
[7] = system: EKVX; assay: Anticancer activity against human EKVX cells after 48 hrs by SRB assay; format: functional
[8] = system: RXF 393; assay: Anticancer activity against human […] cells after 48 hrs by SRB assay; format: functional; conditions: RXF 393, 48 h
[9] = system: HCT-116; assay: Anticancer activity against human HCT116 cells after 48 hrs by SRB assay; format: functional; conditions: HCT-116, 48 h
[10] = system: A-375; assay: Induction of apoptosis in human A375 cells assessed as increase in PPAR protein level at 4 uM after 24 hrs by Western blotting; format: functional, cell-based
Summary of the method: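 A375 cells were treated for 24 h and lysed in ice-cold RIPA buffer (1% NP-40, 0.5% deoxycholate, 0.1% SDS, protease inhibitors). Protein was quantified by Bradford assay, and 30 µg/lane was run on 12% SDS-PAGE and transferred to PVDF. Membranes were blocked 2 h at RT in TBST with 5% blocker, incubated with primary antibody overnight at 4 °C, then with HRP secondary (1:2000, 1 h, RT). Detection was by chemiluminescence, with β-actin as loading control.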

[11] = system: NCI-H23; assay: Anticancer activity against human NCI-H23 cells after 48 hrs by SRB assay; format: functional; conditions: NCI-H23, 48 h
[12] = Anticancer activity against human Hs 578T cells after 48 hrs by SRB assay; format: functional
[13] = system: DU-145; assay: Anticancer activity against human DU145 cells after 48 hrs by SRB assay; format: functional; conditions: DU-145, 48 h
[14] = system: BT-549; assay: Anticancer activity against human BT549 cells after 48 hrs by SRB assay; format: functional; conditions: BT-549, 48 h
[15] = system: UACC-62; assay: Anticancer activity against human UACC62 cells after 48 hrs by SRB assay; format: functional; conditions: UACC-62, 48 h
[16] = system: UACC-257; assay: Anticancer activity against human UACC257 cells after 48 hrs by SRB assay; format: functional; conditions: UACC-257, 48 h
[17] = system: HCT-15; assay: Anticancer activity against human HCT15 cells after 48 hrs by SRB assay; format: functional; conditions: HCT-15, 48 h
[18] = system: U-251; assay: Anticancer activity against human U251 cells after 48 hrs by SRB assay; format: functional; conditions: U-251, 48 h
[19] = system: TK-10; assay: Anticancer activity against human TK10 cells after 48 hrs by SRB assay; format: functional; conditions: TK-10, 48 h
[20] = system: HCC 2998; assay: Anticancer activity against human HCC2998 cells after 48 hrs by SRB assay; format: functional; conditions: HCC 2998, 48 h
[21] = system: KM12; assay: Anticancer activity against human KM12 cells after 48 hrs by SRB assay; format: functional; conditions: KM12, 48 h
[22] = system: SNB-19; assay: Anticancer activity against human SNB19 cells after 48 hrs by SRB assay; format: functional; conditions: SNB-19, 48 h
[23] = system: NCI-H226; assay: Anticancer activity against human NCI-H226 cells after 48 hrs by SRB assay; format: functional; conditions: NCI-H226, 48 h
[24] = system: 786-0; assay: Anticancer activity against human 786-0 cells after 48 hrs by SRB assay; format: functional; conditions: 786-0, 48 h

## COc1ccc(C2=NOC(c3cc(OC)c(OC)c(OC)c3)C2)cc1OCCCCOc1cc2c(cc1OC)C(=O)N1CCC[C@H]1C=N2 (some centres undefined)
[1]
  GI50: 0.18 µM
[2]
  GI50: 0.26 µM
[3]
  GI50: 0.27 µM
[4]
  GI50: 0.23 µM
[5]
  GI50: 0.34 µM
[6]
  GI50: 0.28 µM
[7]
  GI50: 0.46 µM
[8]
  GI50: 0.21 µM
[9]
  GI50: 0.18 µM
[10]
  Activity: Active
[11]
  GI50: 0.27 µM
[12]
  GI50: 0.16 µM
[13]
  GI50: 0.58 µM
[14]
  GI50: 0.09 µM
[15]
  GI50: 0.16 µM
[16]
  GI50: 0.27 µM
[17]
  GI50: 0.18 µM
[18]
  GI50: 0.3 µM
[19]
  GI50: 0.28 µM
[20]
  GI50: 0.19 µM
[21]
  GI50: 0.22 µM
[22]
  GI50: 0.34 µM
[23]
  GI50: 0.17 µM
[24]
  GI50: 0.28 µM
